Experiments:
Abutilon theophrasti [1] = test: Herbicidal activity against Abutilon theophrasti (velvetleaf) assessed as weed growth inhibition at 75 g/ha post-emergence treatment […]; type: functional; conditions: read-out: GI
Outline: (§1)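 Pot-grown plants in the greenhouse, in clay soil (pH 6.5, 1.6% organic matter, 37.3% clay, CEC 12.1 cmol/kg). Compound was made up as a 100 g/L emulsified concentrate (DMF, Tween-80), diluted in water and sprayed at 75 g ai/ha. Pre-emergence spraying was 24 h after sowing; post-emergence at two-leaf (dicots) or one-leaf (monocots) stage. Untreated and DMF controls. Percent growth inhibition scored visually 15 days post-treatment.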

Chenopodium album [2] = test: Herbicidal activity against fat hen Chenopodium album assessed as weed growth inhibition at 75 g/ha post-emergence treatment […]; type: functional; conditions: read-out: GI; outline: as §1
Digitaria sanguinalis [3] = test: Herbicidal activity against crabgrass Digitaria sanguinalis(hairy crabgrass) assessed as weed growth inhibition at 75 g/ha post-emergence treatment […]; type: functional; conditions: read-out: GI; outline: as §1
Abutilon theophrasti [4] = test: Herbicidal activity against Abutilon theophrasti (velvetleaf) assessed as weed growth inhibition at post-emergence treatment […]; type: functional, organism-based; outline: as §1
Abutilon theophrasti [5] = test: Herbicidal activity against Abutilon theophrasti (velvetleaf) assessed as weed growth inhibition at 75 g/ha pre-emergence treatment […]; type: functional; conditions: read-out: GI; outline: as §1
Echinochloa crus-galli [6] = test: Herbicidal activity against Echinochloa crus-galli (barnyard grass) (barnyard grass) assessed as weed growth inhibition at 75 g/ha pre-emergence treatment […]; type: functional; conditions: read-out: GI; outline: as §1
Digitaria sanguinalis [7] = test: Herbicidal activity against crabgrass Digitaria sanguinalis(hairy crabgrass) assessed as weed growth inhibition at 75 g/ha pre-emergence treatment […]; type: functional; conditions: read-out: GI; outline: as §1
Echinochloa crus-galli [8] = test: Herbicidal activity against Echinochloa crus-galli (barnyard grass) (barnyard grass) assessed as weed growth inhibition at 75 g/ha post-emergence treatment […]; type: functional; conditions: read-out: GI; outline: as §1
Amaranthus blitum [9] = test: Herbicidal activity against Amaranthus blitum assessed as weed growth inhibition at 75 g/ha post-emergence treatment […]; type: functional; conditions: read-out: GI; outline: as §1
Digitaria sanguinalis [10] = test: Herbicidal activity against crabgrass Digitaria sanguinalis(hairy crabgrass) assessed as weed growth inhibition at post-emergence treatment […]; type: functional, organism-based; outline: as §1
Chenopodium album [11] = test: Herbicidal activity against fat hen Chenopodium album assessed as weed growth inhibition at 75 g/ha pre-emergence treatment […]; type: functional; conditions: read-out: GI; outline: as §1
Amaranthus blitum [12] = test: Herbicidal activity against Amaranthus blitum assessed as weed growth inhibition at 75 g/ha pre-emergence treatment […]; type: functional; conditions: read-out: GI; outline: as §1
Setaria viridis [13] = test: Herbicidal activity against Setaria viridis (green foxtail) assessed as weed growth inhibition at 75 g/ha pre-emergence treatment […]; type: functional; conditions: read-out: GI; outline: as §1
Setaria viridis [14] = test: Herbicidal activity against Setaria viridis (green foxtail) assessed as weed growth inhibition at 75 g/ha post-emergence treatment […]; type: functional; conditions: read-out: GI; outline: as §1

## CC1Oc2cc(F)c(N3C(=O)c4cccc(F)c4C3=O)cc2N(CC#CI)C1=O (configuration not stated)
Abutilon theophrasti [1]
  inhibition of growth at 75 g/ha: > 80%
Chenopodium album [2]
  inhibition of growth at 75 g/ha: > 80%
Digitaria sanguinalis [3]
  inhibition of growth at 75 g/ha: < 50%
Abutilon theophrasti [4]
  IC50: 7.5 g/ha
Abutilon theophrasti [5]
  inhibition of growth at 75 g/ha: > 80%
Echinochloa crus-galli [6]
  inhibition of growth at 75 g/ha: < 50%
Digitaria sanguinalis [7]
  inhibition of growth at 75 g/ha: < 50%
Echinochloa crus-galli [8]
  inhibition of growth at 75 g/ha: < 50%
Amaranthus blitum [9]
  inhibition of growth at 75 g/ha: > 80%
Digitaria sanguinalis [10]
  IC50: 238 g/ha
Chenopodium album [11]
  inhibition of growth at 75 g/ha: > 80%
Amaranthus blitum [12]
  inhibition of growth at 75 g/ha: > 80%
Setaria viridis [13]
  inhibition of growth at 75 g/ha: < 50%
Setaria viridis [14]
  inhibition of growth at 75 g/ha: < 50%

## C#CCN1C(=O)COc2cc(F)c(N3C(=O)c4cccc(C)c4C3=O)cc21
Abutilon theophrasti [1]
  inhibition of growth at 75 g/ha: < 50%
Chenopodium album [2]
  inhibition of growth at 75 g/ha: < 50%
Digitaria sanguinalis [3]
  inhibition of growth at 75 g/ha: 50%
Abutilon theophrasti [4]
  IC50: 87 g/ha
Abutilon theophrasti [5]
  inhibition of growth at 75 g/ha: < 50%
Echinochloa crus-galli [6]
  inhibition of growth at 75 g/ha: < 50%
Digitaria sanguinalis [7]
  inhibition of growth at 75 g/ha: < 50%
Echinochloa crus-galli [8]
  inhibition of growth at 75 g/ha: 50%
Amaranthus blitum [9]
  inhibition of growth at 75 g/ha: < 50%
Digitaria sanguinalis [10]
  IC50: 63 g/ha
Chenopodium album [11]
  inhibition of growth at 75 g/ha: < 50%
Amaranthus blitum [12]
  inhibition of growth at 75 g/ha: < 50%
Setaria viridis [13]
  inhibition of growth at 75 g/ha: < 50%
Setaria viridis [14]
  inhibition of growth at 75 g/ha: < 50%

## C#CCN1C(=O)C(C)Oc2cc(F)c(N3C(=O)c4ccc(C)cc4C3=O)cc21 (configuration not stated)
Abutilon theophrasti [1]
  inhibition of growth at 75 g/ha: > 80%
Chenopodium album [2]
  inhibition of growth at 75 g/ha: > 80%
Digitaria sanguinalis [3]
  inhibition of growth at 75 g/ha: < 50%
Abutilon theophrasti [4]
  IC50: 18 g/ha
Abutilon theophrasti [5]
  inhibition of growth at 75 g/ha: > 80%
Echinochloa crus-galli [6]
  inhibition of growth at 75 g/ha: < 50%
Digitaria sanguinalis [7]
  inhibition of growth at 75 g/ha: < 50%
Echinochloa crus-galli [8]
  inhibition of growth at 75 g/ha: < 50%
Amaranthus blitum [9]
  inhibition of growth at 75 g/ha: > 80%
Digitaria sanguinalis [10]
  IC50: 393 g/ha
Chenopodium album [11]
  inhibition of growth at 75 g/ha: > 80%
Amaranthus blitum [12]
  inhibition of growth at 75 g/ha: > 80%
Setaria viridis [13]
  inhibition of growth at 75 g/ha: < 50%
Setaria viridis [14]
  inhibition of growth at 75 g/ha: < 50%

— ChEMBL document CHEMBL3045292, “Synthesis and herbicidal activity of 2-(7-fluoro-3-oxo- 3,4-dihydro-2H-benzo[b][1,4]oxazin-6-yl)isoindoline-1,3-diones” (J Agric Food Chem, 2005)
